Reference: ChEMBL document CHEMBL1255424, “Antistaphylococcal activity of ACHN-490 tested alone and in combination with other agents by time-kill assay” (2010)
≈ marks a conversion by molar mass, not a printed value.

Columns and labels:
Type in all cases: functional
Staphylococcus aureus [1] = assay: Antibacterial activity against community-acquired methicillin-resistant panton-valentine leukocidin-positive Staphylococcus aureus isolate 815 after 24 hrs by modified broth macrodilution method; details: isolate 815, 24 h
Method in brief: (§1)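 MIC read after 24 h incubation by modified broth macrodilution, validated per CLSI recommendations, against recent clinical MRSA isolates (hospital- and community-acquired, hVISA, VISA, VRSA). Daptomycin tests ran in Mueller-Hinton broth with added calcium.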

Staphylococcus aureus [2] = assay: Antibacterial activity against vancomycin-intermediate Staphylococcus aureus isolate 1004 after 24 hrs by modified broth macrodilution method; details: isolate 1004, 24 h; method in brief: as §1
Staphylococcus aureus [3] = assay: Antibacterial activity against vancomycin-intermediate Staphylococcus aureus isolate 1013 after 24 hrs by modified broth macrodilution method; details: isolate 1013, 24 h; method in brief: as §1
Staphylococcus aureus [4] = assay: Antibacterial activity against hospital-acquired methicillin-resistant Staphylococcus aureus isolate 1743 after 24 hrs by modified broth macrodilution method; details: isolate 1743, 24 h; method in brief: as §1
Staphylococcus aureus [5] = assay: Antibacterial activity against community-acquired methicillin-resistant panton-valentine leukocidin-positive Staphylococcus aureus isolate 693 after 24 hrs by modified broth macrodilution method; details: isolate 693, 24 h; method in brief: as §1
Staphylococcus aureus [6] = assay: Antibacterial activity against hospital-acquired methicillin-resistant Staphylococcus aureus isolate 1776 after 24 hrs by modified broth macrodilution method; details: isolate 1776, 24 h; method in brief: as §1
Staphylococcus aureus [7] = assay: Antibacterial activity against community-acquired methicillin-resistant panton-valentine leukocidin-positive Staphylococcus aureus isolate 1469 after 24 hrs by modified broth macrodilution method; details: isolate 1469, 24 h; method in brief: as §1
Staphylococcus aureus [8] = assay: Antibacterial activity against vancomycin-hetero-intermediate Staphylococcus aureus isolate 618 after 24 hrs by modified broth macrodilution method; details: isolate 618, 24 h; method in brief: as §1
Staphylococcus aureus [9] = assay: Antibacterial activity against vancomycin-intermediate Staphylococcus aureus isolate 770 after 24 hrs by modified broth macrodilution method; details: isolate 770, 24 h; method in brief: as §1
Staphylococcus aureus [10] = assay: Antibacterial activity against hospital-acquired methicillin-resistant Staphylococcus aureus isolate 1851 after 24 hrs by modified broth macrodilution method; details: isolate 1851, 24 h; method in brief: as §1
Staphylococcus aureus [11] = assay: Antibacterial activity against vancomycin-resistant Staphylococcus aureus isolate 1263 after 24 hrs by modified broth macrodilution method; details: isolate 1263, 24 h; method in brief: as §1
Staphylococcus aureus [12] = assay: Antibacterial activity against hospital-acquired methicillin-resistant Staphylococcus aureus isolate 1751 after 24 hrs by modified broth macrodilution method; details: isolate 1751, 24 h; method in brief: as §1
Staphylococcus aureus [13] = assay: Antibacterial activity against vancomycin-intermediate Staphylococcus aureus isolate 511 after 24 hrs by modified broth macrodilution method; details: isolate 511, 24 h; method in brief: as §1
Staphylococcus aureus [14] = assay: Antibacterial activity against vancomycin-intermediate Staphylococcus aureus isolate 1014 after 24 hrs by modified broth macrodilution method; details: isolate 1014, 24 h; method in brief: as §1
Staphylococcus aureus [15] = assay: Antibacterial activity against community-acquired methicillin-resistant panton-valentine leukocidin-negative Staphylococcus aureus isolate 1470 after 24 hrs by modified broth macrodilution method; details: isolate 1470, 24 h; method in brief: as §1
Staphylococcus aureus [16] = assay: Antibacterial activity against community-acquired methicillin-resistant panton-valentine leukocidin-positive Staphylococcus aureus isolate 950 after 24 hrs by modified broth macrodilution method; details: isolate 950, 24 h; method in brief: as §1
Staphylococcus aureus [17] = assay: Antibacterial activity against vancomycin-resistant Staphylococcus aureus isolate 557 after 24 hrs by modified broth macrodilution method; details: isolate 557, 24 h; method in brief: as §1
Staphylococcus aureus [18] = assay: Antibacterial activity against vancomycin-intermediate Staphylococcus aureus isolate 1010 after 24 hrs by modified broth macrodilution method; details: isolate 1010, 24 h; method in brief: as §1
Staphylococcus aureus [19] = assay: Antibacterial activity against vancomycin-intermediate Staphylococcus aureus isolate 1009 after 24 hrs by modified broth macrodilution method; details: isolate 1009, 24 h; method in brief: as §1
Staphylococcus aureus [20] = assay: Antibacterial activity against vancomycin-intermediate Staphylococcus aureus isolate 1287 after 24 hrs by modified broth macrodilution method; details: isolate 1287, 24 h; method in brief: as §1
Staphylococcus aureus [21] = assay: Antibacterial activity against vancomycin-hetero-intermediate Staphylococcus aureus isolate 873 after 24 hrs by modified broth macrodilution method; details: isolate 873, 24 h; method in brief: as §1
Staphylococcus aureus [22] = assay: Antibacterial activity against vancomycin-intermediate Staphylococcus aureus isolate 1006 after 24 hrs by modified broth macrodilution method; details: isolate 1006, 24 h; method in brief: as §1
Staphylococcus aureus [23] = assay: Antibacterial activity against community-acquired methicillin-resistant panton-valentine leukocidin-positive Staphylococcus aureus isolate 1472 after 24 hrs by modified broth macrodilution method; details: isolate 1472, 24 h; method in brief: as §1
Staphylococcus aureus [24] = assay: Antibacterial activity against vancomycin-susceptible Staphylococcus aureus after 24 hrs by modified broth macrodilution method
Method in brief: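 MICs determined in recent clinical MRSA isolates by a modified broth macrodilution method per CLSI recommendations, with 24 h incubation. Daptomycin tests used Mueller-Hinton broth supplemented with calcium. Value is the lowest inhibitory drug concentration.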

Staphylococcus aureus [25] = assay: Antibacterial activity against hospital-acquired methicillin-resistant Staphylococcus aureus isolate 1838 after 24 hrs by modified broth macrodilution method; details: isolate 1838, 24 h; method in brief: as §1
Staphylococcus aureus [26] = assay: Antibacterial activity against vancomycin-resistant Staphylococcus aureus after 24 hrs by modified broth macrodilution method; method in brief: as §1

CCCCCCCCCC(=O)N[C@@H](Cc1c[nH]c2ccccc12)C(=O)N[C@H](CC(N)=O)C(=O)N[C@@H](CC(=O)O)C(=O)N[C@@H]1C(=O)NCC(=O)N[C@@H](CCCN)C(=O)N[C@@H](CC(=O)O)C(=O)N[C@H](C)C(=O)N[C@@H](CC(=O)O)C(=O)NCC(=O)N[C@H](CO)C(=O)N[C@@H]([C@H](C)CC(=O)O)C(=O)N[C@@H](CC(=O)c2ccccc2N)C(=O)O[C@@H]1C
MIC (Staphylococcus aureus [1]): 0.5 µg/mL (≈ 0.309 µM) | MIC (Staphylococcus aureus [2]): 0.5 µg/mL (≈ 0.309 µM) | MIC (Staphylococcus aureus [3]): 2 µg/mL (≈ 1.23 µM) | MIC (Staphylococcus aureus [4]): 0.25 µg/mL (≈ 0.154 µM) | MIC (Staphylococcus aureus [5]): 0.5 µg/mL (≈ 0.309 µM) | MIC (Staphylococcus aureus [6]): 0.5 µg/mL (≈ 0.309 µM) | MIC (Staphylococcus aureus [7]): 0.5 µg/mL (≈ 0.309 µM) | MIC (Staphylococcus aureus [8]): 1 µg/mL (≈ 0.617 µM) | MIC (Staphylococcus aureus [9]): 0.5 µg/mL (≈ 0.309 µM) | MIC (Staphylococcus aureus [10]): 0.5 µg/mL (≈ 0.309 µM) | MIC (Staphylococcus aureus [11]): 0.5 µg/mL (≈ 0.309 µM) | MIC (Staphylococcus aureus [12]): 0.5 µg/mL (≈ 0.309 µM) | MIC (Staphylococcus aureus [13]): 1 µg/mL (≈ 0.617 µM) | MIC (Staphylococcus aureus [14]): 2 µg/mL (≈ 1.23 µM) | MIC (Staphylococcus aureus [15]): 0.5 µg/mL (≈ 0.309 µM) | MIC (Staphylococcus aureus [16]): 0.25 µg/mL (≈ 0.154 µM) | MIC (Staphylococcus aureus [17]): 0.25 µg/mL (≈ 0.154 µM) | MIC (Staphylococcus aureus [18]): 1 µg/mL (≈ 0.617 µM) | MIC (Staphylococcus aureus [19]): 2 µg/mL (≈ 1.23 µM) | MIC (Staphylococcus aureus [20]): 2 µg/mL (≈ 1.23 µM) | MIC (Staphylococcus aureus [21]): 0.5 µg/mL (≈ 0.309 µM) | MIC (Staphylococcus aureus [22]): 2 µg/mL (≈ 1.23 µM) | MIC (Staphylococcus aureus [23]): 0.5 µg/mL (≈ 0.309 µM) | MIC (Staphylococcus aureus [24]): 0.25 µg/mL (≈ 0.154 µM) | MIC (Staphylococcus aureus [25]): 0.5 µg/mL (≈ 0.309 µM) | MIC (Staphylococcus aureus [26]): 0.25 µg/mL (≈ 0.154 µM)
